Data taken from ChEMBL document CHEMBL1126098, “Synthesis and SAR of 6-substituted purine derivatives as novel selective positive inotropes” (J Med Chem, 1992).
The source made the active and inactive calls. No cut-off for these calls is given here.

Experiments:
Canis familiaris [1] = test: Cardiac force in dog after administering ca. 1.875 mg/Kg drug intravenously.; assay type: functional, Canis lupus familiaris; design: unit not given beside the values
Method in brief: (§1)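 Adult mongrel dogs anesthetized with sodium pentobarbital (45 mg/kg ip) and artificially respired. MAP measured via cannulated femoral artery; HR from cardiotachometer; LV +dP/dtmax via Millar catheter; CF by Walton Brodie strain gauge on right ventricle (baseline tension 100 g). Compound in 10% DMF/saline or HCl salt, infused iv into femoral vein over 5 min per step. Each step given at peak of the prior one; three to four increasing doses. Response expressed as % change from predrug control; n = 1–5 dogs.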

Canis familiaris [2] = test: Effective dose required to produce 50% increase of cardiac force in dog after administering ca. 1.875 mg/Kg drug intravenously; assay type: functional; details: Canis lupus familiaris, iv; method in brief: as §1
Canis familiaris [3] = test: Mean arterial blood pressure in dog after administering ca. 1.875 mg/Kg drug intravenously.; assay type: functional, Canis lupus familiaris; design: unit not given beside the values; method in brief: as §1
Canis familiaris [4] = species on record: Canis familiaris; test: dP/dt max was determined in dog; assay type: functional, Canis lupus familiaris; design: unit not given beside the values; method in brief: as §1
[5] = Relative change in CF was determined by calculating the effective concentration that produced a 50% of maximum increase in tension; assay type: functional, Mustela putorius furo
Method in brief: (§2)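 Ferret papillary muscle in Tyrode's solution with timolol (1×10^-7 M); compound given at cumulative serially increasing concentrations, each read at 15 min. EC50 is the concentration giving 50% of that compound's own maximal tension increase. Estimated graphically from mean data, n ≥ 3.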

Canis familiaris [6] = test: Heart rate in dog after administering ca. 1.875 mg/Kg drug intravenously; assay type: functional, Canis lupus familiaris; method in brief: as §1
[7] = In vitro changes in contractile force (CF) quantitated by determining the maximal increase in isometric tension by using ferret papillary muscle; assay type: functional, Mustela putorius furo, Muscle tissue
Method in brief: (§3)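 Isolated ferret papillary muscle in Tyrode's solution with timolol (1×10^-7 M), equilibrated 2 h. Compound diluted from 1×10^-2 M DMSO stock and added at serially increasing concentrations, up to 10 μM. Isometric tension read 15 min after each addition. Result is maximal increase as % of control tension, from mean of n ≥ 3.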

Mustela putorius furo = species on record: Mustela putorius furo; test: In vitro changes in contractile force (CF) quantitated by determining the maximal increase in isometric tension by using ferret papillary muscle.; assay type: functional, tissue-based; details: Muscle tissue; method in brief: as §3
[8] = Relative change in CF was determined by calculating the effective concentration that produced a 50% of maximum increase in tension.; assay type: functional, Mustela putorius furo; method in brief: as §2
Canis familiaris [9] = test: Heart rate determined in dog after administering ca. 1.875 mg/kg drug intra venously; assay type: functional, Canis lupus familiaris; method in brief: as §1
Canis familiaris [10] = test: Dose to produce a 50% increase of CF n dog after administering ca. 1.875 mg/kg drug intra venously; assay type: functional; details: Canis lupus familiaris; method in brief: as §1
Canis familiaris [11] = test: Cardiac force was determined in dog after administering ca. 1.875 mg/kg drug intra venously; assay type: functional, Canis lupus familiaris; method in brief: as §1
Canis familiaris [12] = test: Mean arterial blood pressure determined in dog after administering ca. 1.875 mg/kg drug intra venously; assay type: functional, Canis lupus familiaris; method in brief: as §1
[13] = Relative changes in CF was determined by calculating the effective concentration that produced a 50% of maximum increase in tension; assay type: functional, Mustela putorius furo; method in brief: as §2

| EC50 [5] | EC50 [8] | EC50 [13] | Structure (SMILES) | Cardiac force (Canis familiaris [1]) | ED50 (Canis familiaris [2]) | MAP (Canis familiaris [3]) | dP/dt max (Canis familiaris [4]) | Heart rate (Canis familiaris [6]) | Max [7] | Max (Mustela putorius furo) | Heart rate (Canis familiaris [9]) | ED50 (Canis familiaris [10]) | Cardiac force (Canis familiaris [11]) | MPA (Canis familiaris [12]) |
| --- | --- | --- | --- | --- | --- | --- | --- | --- | --- | --- | --- | --- | --- | --- |
| 470 nM | – | – | OC(CSc1[nH]cnc2ncnc1-2)CN1CCN(C(c2ccc(Br)cc2)c2ccc(Br)cc2)CC1 (stereo not given) | 148 | 0.31 mg/kg | 11 | 108 | -2 | 64% | – | – | – | – | – |
| – | Not Active | – | OC(COc1ncnc2c1ncn2C1CCCCO1)CN1CCN(C(c2ccc(F)cc2)c2ccc(F)cc2)CC1 (stereo not given) | 34 | – | -5 | 38 | 9 | – | inactive | – | – | – | – |
| – | Not Active | – | OC(CSc1[nH]cnc2ncnc1-2)CN1CCN(C(c2ccccc2)(c2ccccc2)c2ccccc2)CC1 (stereo not given) | 22 | – | -14 | 23 | 4 | – | inactive | – | – | – | – |
| 170 nM | – | – | CC(C)(C)C(=O)OC(CSc1[nH]cnc2ncnc1-2)CN1CCN(C(c2ccc(F)cc2)c2ccc(F)cc2)CC1 (stereo not given) | 12 | – | -5 | 24 | 4 | 43% | – | – | – | – | – |
| 600 nM | – | – | Cn1cnc2c(SCC(O)CN3CCN(C(c4ccc(F)cc4)c4ccc(F)cc4)CC3)ncnc21 (stereo not given) | 50 | 1.9 mg/kg | -6 | 11 | -2 | 142% | – | – | – | – | – |
| 500 nM | – | – | OC(CNc1[nH]cnc2ncnc1-2)CN1CCN(C(c2ccc(F)cc2)c2ccc(F)cc2)CC1 (stereo not given) | 154 | 0.28 mg/kg | -2 | 83 | 2 | 86% | – | – | – | – | – |
| – | Not Active | – | CCN(CC(O)CN1CCN(C(c2ccc(F)cc2)c2ccc(F)cc2)CC1)c1[nH]cnc2ncnc1-2 (stereo not given) | 13 | – | 5 | 16 | 2 | – | inactive | – | – | – | – |
| 2100 nM | – | – | CC(=O)OC(CNc1[nH]cnc2ncnc1-2)CN1CCN(C(c2ccc(F)cc2)c2ccc(F)cc2)CC1 (stereo not given) | 144 | 0.27 mg/kg | -26 | 70 | -12 | 45% | – | – | – | – | – |
| 1000 nM | – | – | OC(CSc1[nH]cnc2ncnc1-2)CN1CCN(C(c2ccc(C(F)(F)F)cc2)c2ccc(C(F)(F)F)cc2)CC1 (stereo not given) | 71 | – | 5 | 47 | 0 | 47% | – | – | – | – | – |
| – | Not Active | – | CN(CC(O)CN1CCN(C(c2ccc(F)cc2)c2ccc(F)cc2)CC1)c1[nH]cnc2ncnc1-2 (stereo not given) | 82 | 0.74 mg/kg | 4 | 66 | 7 | – | inactive | – | – | – | – |
| 700 nM | – | – | CC(=O)OC(CSc1[nH]cnc2ncnc1-2)CN1CCN(C(c2ccc(F)cc2)c2ccc(F)cc2)CC1 (stereo not given) | 145 | 0.3 mg/kg | -12 | 62 | -4 | 248% | – | – | – | – | – |
| 300 nM | – | – | OC(CSc1ncnc2[nH]cnc12)CN1CCN(C(c2ccc(F)cc2)c2ccc(F)cc2)CC1 (stereo not given) [CARSATRIN] | 224 | 0.15 mg/kg | -5 | 150 | 0 | 189% | – | – | – | – | – |
| 500 nM | – | – | N#Cc1cc2c(OCC(O)CN3CCN(C(c4ccccc4)c4ccccc4)CC3)cccc2[nH]1 (stereo not given) | 98 | 0.43 mg/kg | -21 | 88 | -12 | 131% | – | – | – | – | – |
| – | Not Active | – | OC(COc1ncnc2c1ncn2C1CCCCO1)CN1CCN(C(c2ccccc2)c2ccccc2)CC1 (stereo not given) | 24 | – | -2 | 13 | 0 | – | inactive | – | – | – | – |
| – | – | – | OC(CSc1[nH]cnc2ncnc1-2)CN1CCN(C(c2ccc(Cl)cc2)c2ccc(Cl)cc2)CC1 (stereo not given) | 151 | 0.33 mg/kg | 9 | 99 | -4 | – | – | – | – | – | – |
| – | Not Active | – | COc1cc(OC)c(C(=O)OC(CSc2[nH]cnc3ncnc2-3)CN2CCN(C(c3ccc(F)cc3)c3ccc(F)cc3)CC2)c(OC)c1 (stereo not given) | 17 | – | 0 | 15 | 3 | – | inactive | – | – | – | – |
| 1600 nM | – | – | OC(CSc1[nH]cnc2ncnc1-2)CN1CCN(C(c2ccc(Cl)cc2Cl)c2ccc(Cl)cc2Cl)CC1 (stereo not given) | 69 | 0.9 mg/kg | -10 | 47 | 6 | 49% | – | – | – | – | – |
| – | Not Active | – | OC(COc1[nH]cnc2ncnc1-2)CN1CCN(C(c2ccc(F)cc2)c2ccc(F)cc2)CC1 (stereo not given) | 80 | 0.72 mg/kg | 4 | 58 | 12 | – | inactive | – | – | – | – |
| 1900 nM | – | – | Nc1nc(SCC(O)CN2CCN(C(c3ccc(F)cc3)c3ccc(F)cc3)CC2)c2[nH]cnc2n1 (stereo not given) | 74 | 0.85 mg/kg | -9 | 38 | 12 | 74% | – | – | – | – | – |
| – | Not Active | – | OC(CSc1[nH]cnc2ncnc1-2)CN1CCN(Cc2ccccc2)CC1 (stereo not given) | 30 | – | 1 | 34 | 0 | – | inactive | – | – | – | – |
| – | Not Active | – | OC(CSc1ncnc2c1ncn2-c1ccccc1)CN1CCN(C(c2ccc(F)cc2)c2ccc(F)cc2)CC1 (stereo not given) | 12 | – | -3 | 5 | 4 | – | inactive | – | – | – | – |
| 500 nM | – | – | COc1ccc(C(c2ccc(OC)cc2)N2CCN(CC(O)CSc3[nH]cnc4ncnc3-4)CC2)cc1 (stereo not given) | 45 | – | -7 | 18 | -2 | 98% | – | – | – | – | – |
| – | – | 2500 nM | CC(=O)Oc1ccccc1C(=O)OC(CSc1[nH]cnc2ncnc1-2)CN1CCN(C(c2ccc(F)cc2)c2ccc(F)cc2)CC1 (stereo not given) | – | – | – | 34 | – | 34% | – | 1 | 1.6 mg/kg | 56 | 0 |
| 1100 nM | – | – | OC(CSc1[nH]cnc2ncnc1-2)CN1CCN(C(c2ccccc2)c2ccccc2)CC1 (stereo not given) | 86 | 0.63 mg/kg | -12 | 60 | -1 | 249% | – | – | – | – | – |
| – | Not Active | – | Fc1ccc(C(c2ccc(F)cc2)N2CCN(CCCSc3[nH]cnc4ncnc3-4)CC2)cc1 | 38 | 1.3 mg/kg | -6 | 17 | 2 | – | inactive | – | – | – | – |
| – | Not Active | – | OC(COc1[nH]cnc2ncnc1-2)CN1CCN(C(c2ccccc2)c2ccccc2)CC1 (stereo not given) | 69 | 0.9 mg/kg | 4 | 37 | 2 | – | inactive | – | – | – | – |
| – | – | – | Cc1nc(SCC(O)CN2CCN(C(c3ccc(F)cc3)c3ccc(F)cc3)CC2)c2[nH]cnc2n1 (stereo not given) | 23 | – | 1 | 17 | 1 | – | – | – | – | – | – |
| 3400 nM | – | – | OC(CSc1[nH]cnc2ncnc1-2)CN1CCN(C(c2cccc(C(F)(F)F)c2)c2cccc(C(F)(F)F)c2)CC1 (stereo not given) | 68 | 1.1 mg/kg | 8 | 46 | -6 | 106% | – | – | – | – | – |
| 440 nM | – | – | OC(CSc1[nH]cnc2ncnc1-2)CN1CCN(C(c2ccccc2)c2ccc(Cl)cc2)CC1 (stereo not given) | 100 | 0.49 mg/kg | 2 | 75 | -4 | 242% | – | – | – | – | – |

| Structure (SMILES) | EC50 [5] | EC50 [8] | EC50 [13] | Cardiac force (Canis familiaris [1]) | ED50 (Canis familiaris [2]) | MAP (Canis familiaris [3]) | dP/dt max (Canis familiaris [4]) | Heart rate (Canis familiaris [6]) | Max [7] | Max (Mustela putorius furo) | Heart rate (Canis familiaris [9]) | ED50 (Canis familiaris [10]) | Cardiac force (Canis familiaris [11]) | MPA (Canis familiaris [12]) |
| --- | --- | --- | --- | --- | --- | --- | --- | --- | --- | --- | --- | --- | --- | --- |
| O=S(=O)(O)OC(CSc1[nH]cnc2ncnc1-2)CN1CCN(C(c2ccc(F)cc2)c2ccc(F)cc2)CC1 (stereo not given) | 390 nM | – | – | 159 | 0.26 mg/kg | 6 | 110 | 6 | 57% | – | – | – | – | – |
